# Data as given in ChEMBL document CHEMBL4130411, “Arylthiazole antibiotics targeting intracellular methicillin-resistant Staphylococcus aureus (MRSA) that interfere with bacterial cell wall synthesis” (Eur J Med Chem, 2017).
# The source made the active and inactive calls. The calls are words filed in the database; no cut-off is given here.
# How the values were obtained:
# Staphylococcus aureus [1] = assay: Antibacterial activity against methicillin-resistant Staphylococcus aureus USA300 NRS384 after 20 hrs by broth microdilution assay; assay type: functional; conditions: USA300 NRS384, 20 h
# Staphylococcus aureus [2] = assay: Antibacterial activity against vancomycin-resistant Staphylococcus aureus isolate 4 after 20 hrs by broth microdilution assay; assay type: functional; conditions: isolate 4, 20 h
# Staphylococcus aureus [3] = assay: Antibacterial activity against vancomycin-resistant Staphylococcus aureus isolate 10 after 20 hrs by broth microdilution assay; assay type: functional; conditions: isolate 10, 20 h
# Staphylococcus aureus [4] = assay: Bactericidal activity against Staphylococcus aureus RN4220 NRS107 incubated for 20 hrs followed by replating on tryptic soy agar plates and further incubated for 18 hrs by broth microdilution assay; assay type: functional
# Staphylococcus aureus [5] = assay: Bactericidal activity against methicillin-resistant Staphylococcus aureus NRS123 (USA400) incubated for 20 hrs followed by replating on tryptic soy agar plates and further incubated for 18 hrs by broth microdilution assay; assay type: functional
# Staphylococcus aureus [6] = assay: Bactericidal activity against methicillin-resistant Staphylococcus aureus USA100 NRS382 incubated for 20 hrs followed by replating on tryptic soy agar plates and further incubated for 18 hrs by broth microdilution assay; assay type: functional
# Staphylococcus aureus [7] = assay: Bactericidal activity against methicillin-resistant Staphylococcus aureus USA200 NRS383 incubated for 20 hrs followed by replating on tryptic soy agar plates and further incubated for 18 hrs by broth microdilution assay; assay type: functional
# Staphylococcus aureus [8] = assay: Bactericidal activity against methicillin-resistant Staphylococcus aureus USA300 NRS384 incubated for 20 hrs followed by replating on tryptic soy agar plates and further incubated for 18 hrs by broth microdilution assay; assay type: functional
# Staphylococcus aureus [9] = assay: Bactericidal activity against vancomycin-resistant Staphylococcus aureus isolate 4 incubated for 20 hrs followed by replating on tryptic soy agar plates and further incubated for 18 hrs by broth microdilution assay; assay type: functional
# Staphylococcus aureus [10] = assay: Bactericidal activity against vancomycin-resistant Staphylococcus aureus isolate 10 incubated for 20 hrs followed by replating on tryptic soy agar plates and further incubated for 18 hrs by broth microdilution assay; assay type: functional
# Outline: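 From MIC wells without visible growth, an aliquot was spotted onto Tryptic soy agar and incubated at 37 °C for at least 18 h; MBC = lowest concentration inhibiting 99.9% of bacterial growth.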
# Staphylococcus aureus [11] = assay: Bactericidal activity against methicillin-resistant Staphylococcus aureus NRS123 (USA400) assessed as time required for complete bacterial elimination by time-kill assay; assay type: functional
# HaCaT = assay: Cytotoxicity against human HaCaT cells assessed as reduction in cell viability up to 32 ug/ml after 2 hrs by MTS assay; assay type: cell-based
# Outline: (§1)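 Cells were HaCaT keratinocytes or J774 murine macrophages, grown in DMEM with 10% FBS at 37 °C, 5% CO2. They were exposed in triplicate to 8, 16, 32 and 64 µg/mL for 2 h, with DMSO-matched controls. MTS was then added for 4 h and absorbance read at 490 nm. Viability is expressed as % of DMSO-treated cells, mean ± SD.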
# J774 = assay: Cytotoxicity against mouse J774 cells assessed as reduction in cell viability up to 16 ug/ml after 2 hrs by MTS assay; assay type: cell-based; conditions: j774, 2 h; outline: as §1
# Staphylococcus aureus [12] = assay: Antibacterial activity against methicillin-resistant Staphylococcus aureus NRS123 (USA400) infected in mouse J774 cells assessed as reduction in bacterial colony forming units at 16 ug/ml after 4 hrs; assay type: functional, organism-based
# Outline: (§2)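 J774 macrophages in DMEM + 10% FBS, 37 °C, 5% CO2, infected with USA400 at MOI ~100:1; after 1 h, gentamicin (50 µg/mL) wash; agent at 16 µg/mL in triplicate; at time point, gentamicin wash, lysis in 0.1% Triton X-100, serial dilution, TSA plating 18-22 h at 37 °C; % CFU/mL reduction versus untreated; t-test.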
# Staphylococcus aureus [13] = assay: Antibacterial activity against methicillin-resistant Staphylococcus aureus NRS123 (USA400) infected in mouse J774 cells assessed as reduction in bacterial colony forming units at 16 ug/ml after 24 hrs relative to control; assay type: functional; design: scale not given: the % may be the effect or the level left; outline: as §2
# Staphylococcus aureus [14] = assay: Antibacterial activity against methicillin-resistant Staphylococcus aureus USA300 NRS384 infected in Caenorhabditis elegans AU37 assessed as reduction in bacterial burden at 20 ug/ml after 18 hrs by microscopic analysis; assay type: functional; design: scale not given: the % may be the effect or the level left
# Staphylococcus aureus [15] = assay: Inhibition of cell wall synthesis in Staphylococcus aureus RN4220 NRS107 assessed as UDP-N-acetylmuramyl pentapeptide formation at 10 times MIC incubated for 30 mins by HPLC-MS analysis; assay type: functional, organism-based
# Bacillus subtilis [16] = assay: Inhibition of cell wall biosynthesis in Bacillus subtilis assessed as induction of small bulges formation at 3.5 ug/ml incubated for 2 hrs in presence of osmotic stabilising agent MSM by FM-4-64 staining based assay; assay type: functional, organism-based
# Outline: (§3)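 B. subtilis grown in LB at 37 °C to OD600 ~0.2, then treated with or without the osmotic stabiliser MSM for 2 h; stained with FM 4-64 (1 µg/mL, membranes), DAPI (1 µg/mL, DNA) and SYTOX Green (1 µg/mL, lysis); imaged by deconvolution fluorescence microscopy.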
# Bacillus subtilis [17] = assay: Inhibition of cell wall biosynthesis in Bacillus subtilis assessed as induction of formation of misshapen cells at 3.5 ug/ml incubated for 2 hrs in presence of osmotic stabilising agent MSM by FM-4-64 staining based assay; assay type: functional, organism-based; outline: as §3
# Staphylococcus aureus [18] = assay: Selectivity ratio of MBC99.9 for Staphylococcus aureus RN4220 NRS107 to MIC for Staphylococcus aureus RN4220 NRS107; assay type: functional
# Staphylococcus aureus [19] = assay: Selectivity ratio of MBC99.9 for methicillin-resistant Staphylococcus aureus NRS123 (USA400) to MIC for methicillin-resistant Staphylococcus aureus NRS123 (USA400); assay type: functional
# Staphylococcus aureus [20] = assay: Selectivity ratio of MBC99.9 for methicillin-resistant Staphylococcus aureus USA100 NRS382 to MIC for methicillin-resistant Staphylococcus aureus USA100 NRS382; assay type: functional
# Staphylococcus aureus [21] = assay: Selectivity ratio of MBC99.9 for methicillin-resistant Staphylococcus aureus USA200 NRS383 to MIC for methicillin-resistant Staphylococcus aureus USA200 NRS383; assay type: functional
# Staphylococcus aureus [22] = assay: Selectivity ratio of MBC99.9 for methicillin-resistant Staphylococcus aureus USA300 NRS384 to MIC for methicillin-resistant Staphylococcus aureus USA300 NRS384; assay type: functional
# [23] = Half life in human liver microsomes in presence of NADPH by LC-MS/MS analysis; assay type: ADME, microsome; conditions: microsomes
# Outline: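 Human liver microsomal protein was incubated in duplicate at 37 °C in 100 mM potassium phosphate, 2 mM NADPH, 3 mM MgCl2, pH 7.4. Samples were taken at 0, 10, 20, 40 and 60 min and stopped with ice-cold methanol containing an internal standard. Half-life was derived from depletion. CLint = ln(2)/(T1/2 × microsomal protein concentration).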
# [24] = Half life in human liver microsomes in absence of NADPH by LC-MS/MS analysis; assay type: ADME, microsome
# Outline: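 Human liver microsomes were incubated in duplicate at 37 °C in 100 mM potassium phosphate with 3 mM MgCl2, pH 7.4, without NADPH to detect NADPH-free degradation. Aliquots were taken at 0, 10, 20, 40 and 60 min and quenched in ice-cold methanol containing an internal standard, then held at least 10 min at -20 °C before water was added. Half-life was taken from compound depletion.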
# [25] = Selectivity ratio of cytotoxicity against human HaCaT cells to MIC for Staphylococcus aureus RN4220 NRS107; assay type: toxicity, cell-based
# [26] = Selectivity ratio of cytotoxicity against human HaCaT cells to MIC for methicillin-resistant Staphylococcus aureus NRS123 (USA400); assay type: toxicity, cell-based
# [27] = Selectivity ratio of cytotoxicity against human HaCaT cells to MIC for methicillin-resistant Staphylococcus aureus USA100 NRS382; assay type: toxicity, cell-based
# [28] = Selectivity ratio of cytotoxicity against human HaCaT cells to MIC for methicillin-resistant Staphylococcus aureus USA200 NRS383; assay type: toxicity, cell-based
# [29] = Selectivity ratio of cytotoxicity against human HaCaT cells to MIC for methicillin-resistant Staphylococcus aureus USA300 NRS384; assay type: toxicity, cell-based
# Staphylococcus aureus [30] = assay: Antibacterial activity against methicillin-resistant Staphylococcus aureus USA300 NRS384 infected in Caenorhabditis elegans AU37 assessed as reduction in bacterial burden at 20 ug/ml after 18 hrs by microscopic analysis relative to vancomycin; assay type: functional
# Staphylococcus aureus [31] = assay: Potentiation of vancomycin-induced antibacterial activity against vancomycin-resistant Staphylococcus aureus isolate 10 assessed as vancomycin MIC after 20 to 22 hrs by broth microdilution assay (reference value: […]); assay type: functional
# Staphylococcus aureus [32] = assay: Potentiation of vancomycin-induced antibacterial activity against vancomycin-resistant Staphylococcus aureus isolate 10 assessed as reduction in vancomycin MIC after 20 to 22 hrs by broth microdilution assay relative to vancomycin alone; assay type: functional
# Bacillus subtilis [33] = assay: Inhibition of cell wall biosynthesis in Bacillus subtilis at 4 times MIC incubated for 2 hrs by SYTOX Green staining-based assay
compound,measurement,setting,value
Cc1nc(-c2ccc3ccccc3c2)sc1-c1cnc(NC(=N)N)s1,MIC,Staphylococcus aureus [1],4 µg/mL
same,MIC,Staphylococcus aureus [2],4 µg/mL
same,MIC,Staphylococcus aureus [3],4 µg/mL
same,MBC,Staphylococcus aureus [4],4 µg/mL
same,MBC,Staphylococcus aureus [5],4 µg/mL
same,MBC,Staphylococcus aureus [6],2 µg/mL
same,MBC,Staphylococcus aureus [7],2 µg/mL
same,MBC,Staphylococcus aureus [8],4 µg/mL
same,MBC,Staphylococcus aureus [9],4 µg/mL
same,MBC,Staphylococcus aureus [10],4 µg/mL
same,Time,Staphylococcus aureus [11],<=4 hr
same,Activity,HaCaT,Non-Toxic
same,Activity,J774,Non-Toxic
same,Activity,Staphylococcus aureus [12],inactive
same,Activity,Staphylococcus aureus [13],81%
same,Activity,Staphylococcus aureus [14],30%
same,inhibition,Staphylococcus aureus [15],Active
same,inhibition,Bacillus subtilis [16],Active
same,inhibition,Bacillus subtilis [17],Active
same,selectivity ratio,Staphylococcus aureus [18],2
same,selectivity ratio,Staphylococcus aureus [19],2
same,selectivity ratio,Staphylococcus aureus [20],2
same,selectivity ratio,Staphylococcus aureus [21],1
same,selectivity ratio,Staphylococcus aureus [22],1
same,t1/2,[23],2.23 h
same,t1/2,[24],> 4 h
same,selectivity ratio,[25],4 to 16
same,selectivity ratio,[26],4 to 16
same,selectivity ratio,[27],4 to 16
same,selectivity ratio,[28],4 to 16
same,selectivity ratio,[29],4 to 16
same,fold change (FC),Staphylococcus aureus [30],3
same,MIC,Staphylococcus aureus [31],1 µg/mL
same,fold change (FC),Staphylococcus aureus [32],512
same,inhibition,Bacillus subtilis [33],Active
